From ChEMBL document CHEMBL1121831 (1981)

Legend:
[1] = system: CCRF-CEM; experiment: Compound was tested for the inhibition of growth of human lymphoblastic leukemia cells (CEM); type: functional; settings: read-out: ID50 (the source's name)
Outline: (§1)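 CEM human lymphoblastic and L1210 murine leukemia cells were grown in culture with drug for 48 h, at concentrations up to 10 μM. The read-out was growth inhibition, given as ID50 or, where ID50 was not reached, as percent inhibition at 10 μM. Values are averages of triplicate experiments.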

[2] = biological target: Dihydrofolate reductase (Lactobacillus casei) (UniProt P00381); experiment: Compound is evaluated for binding to Lactobacillus casei dihydrofolate reductase using kinetic assay; settings: Lacticaseibacillus casei
Dihydrofolate reductase (Lactobacillus casei), sequence (P00381 whole entry): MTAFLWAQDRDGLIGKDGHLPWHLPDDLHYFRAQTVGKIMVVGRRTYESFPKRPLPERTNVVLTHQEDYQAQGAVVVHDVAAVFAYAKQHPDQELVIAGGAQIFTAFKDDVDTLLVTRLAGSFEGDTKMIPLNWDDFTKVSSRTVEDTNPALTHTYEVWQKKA

[3] = system: RBL-1; experiment: Compound was tested for the inhibition of growth of rat basophilic leukemia (RBL) cells; type: functional; settings: read-out: ID50 (the source's name)
[4] = system: CCRF-CEM (Homo sapiens); experiment: Percent inhibition of human lymphoblastic leukemia cell growth (48h) at 10 uM
[5] = system: L1210; experiment: Compound was tested for the inhibition of growth of murine leukemia cells (L1210); type: functional; settings: Mus musculus, read-out: ID50 (the source's name); outline: as §1
[6] = biological target: T1, Dihydrofolate reductase (Mus musculus) (UniProt P00375); experiment: Compound is evaluated for binding to L1210 mouse leukemia cells dihydrofolate reductase using ligand-binding assay
T1 sequence (whole entry): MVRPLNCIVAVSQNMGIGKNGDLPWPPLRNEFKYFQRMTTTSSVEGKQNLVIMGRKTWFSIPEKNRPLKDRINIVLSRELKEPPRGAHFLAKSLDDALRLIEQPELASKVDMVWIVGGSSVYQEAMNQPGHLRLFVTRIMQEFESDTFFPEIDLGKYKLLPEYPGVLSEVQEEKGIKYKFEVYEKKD

[7] = system: L1210; experiment: Compound is tested for the inhibition of growth of murine leukemia cells (L1210); type: functional; settings: Mus musculus, read-out: ID50 (the source's name); outline: as §1
[8] = system: Mus musculus; experiment: Compound is evaluated for activity against L1210 leukemia in mice, at dose 160 mg/kg expressed as T/C=15/9; type: functional
Outline: (§2)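 B6D2F1 mice were inoculated ip with 10^5 L1210 cells on day 0. Test agents were given ip on days 1, 4 and 7 in 10% Tween 80 or a 1:1:8 emulphor-ethanol-water suspension; MTX was given ip as the disodium salt in water. Groups were mostly five mice. Read-out was median survival of treated vs control mice (days) and % increase in life span.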

[9] = system: CCRF-CEM; experiment: Compound is tested for the inhibition of growth of human lymphoblastic leukemia cells (CEM); type: functional; settings: read-out: ID50 (the source's name); outline: as §1
[10] = system: L1210; experiment: Compound is evaluated for activity against L1210 leukemia in mice, at dose 80 mg/kg; type: functional, Mus musculus; outline: as §2
[11] = system: L1210; experiment: Compound is evaluated for percent increase in life span against L1210 leukemia in mice, at dose 80 mg/kg; type: functional; settings: Mus musculus
Outline: (§3)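 B6D2F1 mice were inoculated ip with 10⁵ L1210 cells on day 0. Drug was given ip on days 1, 4 and 7 (q3d) as a suspension in 10% Tween 80 or 1:1:8 emulphor–ethanol–water, or as the disodium salt in water. The read-out was median survival of treated versus control mice (T/C, days), expressed as % increase in life span.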

[12] = system: Mus musculus; experiment: Compound is evaluated for activity against L1210 leukemia in mice, at dose 80 mg/kg expressed as T/C=11/9; type: functional; outline: as §2
[13] = system: L1210; experiment: Compound is evaluated for activity against L1210 leukemia in mice, at dose 160 mg/kg; type: functional, Mus musculus; outline: as §2
[14] = system: L1210; experiment: Compound is evaluated for percent increase in life span against L1210 leukemia in mice, at dose 160 mg/kg; type: functional; settings: Mus musculus; outline: as §3
[15] = system: Mus musculus; experiment: Compound is evaluated for activity against L1210 leukemia in mice, at dose 15 mg/kg expressed as T/C in experiment 1; type: functional; outline: as §2
[16] = system: Mus musculus; experiment: Compound is evaluated for activity against L1210 leukemia in mice, at dose 7.5 mg/kg expressed as T/C in experiment 1; type: functional; outline: as §2
[17] = system: L1210; experiment: Compound is evaluated for percent increase in life span against L1210 leukemia in mice, at dose 40 mg/kg in experiment 2; type: functional; settings: Mus musculus; outline: as §3
[18] = system: L1210; experiment: Compound is evaluated for percent increase in life span against L1210 leukemia in mice, at dose 20 mg/kg in experiment 2; type: functional; settings: Mus musculus; outline: as §3
[19] = system: L1210; experiment: Compound is evaluated for activity against L1210 leukemia in mice, at dose 20 mg/kg in experiment 2; type: functional, Mus musculus; outline: as §2
[20] = system: Mus musculus; experiment: Compound is evaluated for activity against L1210 leukemia in mice, at dose 40 mg/kg expressed as T/C in experiment 2; type: functional; outline: as §2
[21] = system: L1210; experiment: Compound is evaluated for percent increase in life span against L1210 leukemia in mice, at dose 15 mg/kg in experiment 1; type: functional; settings: Mus musculus; outline: as §3
[22] = system: Mus musculus; experiment: Compound is evaluated for activity against L1210 leukemia in mice, at dose 20 mg/kg expressed as T/C in experiment 2; type: functional; outline: as §2
[23] = system: L1210; experiment: Compound is evaluated for activity against L1210 leukemia in mice, at dose 40 mg/kg in experiment 2; type: functional, Mus musculus; outline: as §2
[24] = system: L1210; experiment: Compound is evaluated for activity against L1210 leukemia in mice, at dose 7.5 mg/kg in experiment 1; type: functional, Mus musculus; outline: as §2
[25] = system: L1210; experiment: Compound is evaluated for percent increase in life span against L1210 leukemia in mice, at dose 7.5 mg/kg in experiment 1; type: functional; settings: Mus musculus; outline: as §3
[26] = system: L1210; experiment: Compound is evaluated for activity against L1210 leukemia in mice, at dose 15 mg/kg in experiment 1; type: functional, Mus musculus; outline: as §2
[27] = biological target: T1, Dihydrofolate reductase (Mus musculus); experiment: Affinity for mammalian (L1210 mouse leukemia) dihydrofolate reductase
Outline: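 Partially purified DHFR from L1210 cells, diluted 8-fold in 0.1 M KH2PO4 (pH 6.2) with 0.1% BSA and 1 mM NADPH, then held on ice 5 min. Competition with [3H]MTX over serial 5-fold dilutions starting from a 6 μM solution, 5 min at 0 °C. Unbound ligand removed with Norite charcoal and the supernatant counted; ID50 (50% drop in bound label) read from a logit-log plot.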

[28] = biological target: Dihydrofolate reductase (Lactobacillus casei) (UniProt P00381); experiment: Affinity for partially purified bacterial (Lactobacillus casei) dihydrofolate reductase; settings: Lacticaseibacillus casei
[29] = system: Mus musculus; experiment: Compound is evaluated for activity against L1210 leukemia in mice, at dose 20 mg/kg expressed as T/C in experiment 2=16/9; type: functional; outline: as §2
[30] = system: Mus musculus; experiment: Compound was evaluated for activity against L1210 leukemia in mice, at dose 7.5 mg/kg expressed as T/C in experiment 1=14/10; type: functional; outline: as §2
[31] = system: Mus musculus; experiment: Compound is evaluated for activity against L1210 leukemia in mice, at dose 40 mg/kg expressed as T/C in experiment 2=12/9; type: functional; outline: as §2
[32] = system: L1210; experiment: Compound was evaluated for activity against L1210 leukemia in mice, at dose 7.5 mg/kg in experiment 1; type: functional, Mus musculus; outline: as §2
[33] = system: Mus musculus; experiment: Compound is evaluated for activity against L1210 leukemia in mice, at dose 15 mg/kg expressed as T/C in experiment 1=14/10; type: functional; outline: as §2

Which results are given for `CN(Cc1cnc2nc(N)nc(N)c2n1)c1ccc(C(=O)NC(CCC(=O)NC23CC4CC(CC(C4)C2)C3)C(=O)NC23CC4CC(CC(C4)C2)C3)cc1` (centres undefined)?
IC50 [1]: > 10000 nM; ID50 [2]: 6300 nM; IC50 [3]: 1600 nM; inhibition at 10 µM [4]: 38%; IC50 [5]: 3400 nM; ID50 [6]: 3100 nM

Which results are given for `CN(Cc1cnc2nc(N)nc(N)c2n1)c1ccc(C(=O)NC(CCC(=O)N(Cc2ccccc2)Cc2ccccc2)C(=O)N(Cc2ccccc2)Cc2ccccc2)cc1` (centres undefined)?
IC50 [1]: 7600 nM; ID50 [2]: 860 nM; IC50 [5]: 690 nM; ID50 [6]: 530 nM

Which IC50 [7] does the source give for `COc1ccc(CNC(=O)CCC(NC(=O)c2ccc(N(C)Cc3cnc4nc(N)nc(N)c4n3)cc2)C(=O)NCc2ccc(OC)cc2)cc1` (centres undefined) here?
The IC50 was 8200 nM.

And the “Median T/C” value [8]?
Its value is 15 days.

And the IC50 [9]?
Its IC50 is > 10000 nM.

What about the ID50 [2] of the same molecule?
Its ID50 is 400 nM.

And the MTX equivalent [10]?
The MTX equivalent was 64 mg/kg.

And the inhibition at 10 µM [4]?
The inhibition at 10 µM was 44%.

What about the ILS at 80 mg/kg [11] of the same molecule?
The ILS at 80 mg/kg was 22%.

And the “Median T/C” value [12]?
The value was 11 days.

What about the MTX equivalent [13] of the same molecule?
The MTX equivalent was 128 mg/kg.

What about the ID50 [6] of the same molecule?
Its ID50 is 130 nM.

And the ILS at 160 mg/kg [14]?
The ILS at 160 mg/kg was 66%.

`CN(Cc1cnc2nc(N)nc(N)c2n1)c1ccc(C(=O)NC(CCC(=O)NO)C(=O)O)cc1` (centres undefined) was tested. Which “Median T/C” value [15] did it give?
Its value is 16 days.

And the IC50 [7]?
Its IC50 is 62 nM.

And the “Median T/C” value [16]?
The value was 15 days.

What about the ILS at 40 mg/kg [17] of the same molecule?
Its ILS at 40 mg/kg is 111%.

What about the ILS at 20 mg/kg [18] of the same molecule?
The ILS at 20 mg/kg was 89%.

What about the MTX equivalent [19] of the same molecule?
The MTX equivalent was 19.4 mg/kg.

What about the “Median T/C” value [20] of the same molecule?
Its value is 19 days.

What about the ILS at 15 mg/kg [21] of the same molecule?
Its ILS at 15 mg/kg is 60%.

What about the IC50 [9] of the same molecule?
Its IC50 is 250 nM.

And the ID50 [2]?
Its ID50 is 30 nM.

What about the “Median T/C” value [22] of the same molecule?
Its value is 17 days.

What about the MTX equivalent [23] of the same molecule?
The MTX equivalent was 38.8 mg/kg.

What about the MTX equivalent [24] of the same molecule?
Its MTX equivalent is 7.3 mg/kg.

What about the ILS at 7.5 mg/kg [25] of the same molecule?
The ILS at 7.5 mg/kg was 50%.

What about the MTX equivalent [26] of the same molecule?
The MTX equivalent was 14.6 mg/kg.

What about the ID50 [6] of the same molecule?
The ID50 was 4.8 nM.

What does the source list for `CC(NC(=O)CCC(NC(=O)c1ccc(N(C)Cc2cnc3nc(N)nc(N)c3n2)cc1)C(=O)NC(C)c1ccccc1)c1ccccc1` (centres undefined)?
IC50 [1]: > 10000 nM; inhibition at 10 µM [4]: 25%; ID50 [27]: 11 nM; IC50 [5]: > 10000 nM; ID50 [28]: 310 nM

With `CN(Cc1cnc2nc(N)nc(N)c2n1)c1ccc(C(=O)NC(CCC(=O)NN)C(=O)NN)cc1` (centres undefined) as the molecule, how does the IC50 [7] read?
The IC50 was 950 nM.

And the ILS at 40 mg/kg [17]?
The ILS at 40 mg/kg was 33%.

And the “Median T/C” value [29]?
Its value is 16 days.

What about the ILS at 20 mg/kg [18] of the same molecule?
The ILS at 20 mg/kg was 77%.

What about the MTX equivalent [19] of the same molecule?
The MTX equivalent was 18.8 mg/kg.

And the ILS at 15 mg/kg [21]?
The ILS at 15 mg/kg was 40%.

What about the “Median T/C” value [30] of the same molecule?
The value was 14 days.

And the IC50 [9]?
Its IC50 is 7500 nM.

What about the ID50 [2] of the same molecule?
Its ID50 is 360 nM.

What about the IC50 [3] of the same molecule?
The IC50 was 960 nM.

And the “Median T/C” value [31]?
Its value is 12 days.

And the MTX equivalent [23]?
Its MTX equivalent is 37.6 mg/kg.

And the MTX equivalent [32]?
The MTX equivalent was 7.1 mg/kg.

And the “Median T/C” value [33]?
Its value is 14 days.

What about the ILS at 7.5 mg/kg [25] of the same molecule?
Its ILS at 7.5 mg/kg is 40%.

What about the MTX equivalent [26] of the same molecule?
The MTX equivalent was 14.2 mg/kg.

What about the ID50 [6] of the same molecule?
Its ID50 is 20 nM.
